Experimental data published in ChEMBL document CHEMBL1123825, “Synthesis and activity profiles of new dermorphin-(1-4) peptide analogues” (J Med Chem, 1987).
Non-standard residues stand in square brackets, D forms with d. Residues, ends and D or L forms follow the SMILES beside them. ξ: configuration not given here. Met(O) = CS(=O)CC[C@H](N)C(=O)O; ξA = CC(N)C(=O)O; Sar = CNCC(=O)O

Experiments:
[1] = tested on: Mus musculus; experiment: The compound was evaluated for the analgesic activity by tail-flick test after icv administration of compound in mouse; value ranges from […]-[…]; type: functional
[2] = tested on: Mus musculus; experiment: The compound was evaluated for the analgesic activity by tail-flick test after subcutaneous administration of compound in mouse; value ranges from 0.48-1.51; type: functional; details: sc
[3] = tested on: Mus musculus; experiment: Relative potency was determined for the compound with respect to morphine activity (1) after icv administration; type: functional
[4] = tested on: Mus musculus; experiment: Relative potency was determined for the compound with respect to morphine activity (1) after subcutaneous administration; type: functional
[5] = target: Kappa-type opioid receptor (Cavia porcellus, UniProt P41144); experiment: Evaluated for the inhibition of [3H]EKC binding to Opioid receptor kappa 1 of guinea pig brain
Kappa-type opioid receptor, sequence (P41144 whole entry): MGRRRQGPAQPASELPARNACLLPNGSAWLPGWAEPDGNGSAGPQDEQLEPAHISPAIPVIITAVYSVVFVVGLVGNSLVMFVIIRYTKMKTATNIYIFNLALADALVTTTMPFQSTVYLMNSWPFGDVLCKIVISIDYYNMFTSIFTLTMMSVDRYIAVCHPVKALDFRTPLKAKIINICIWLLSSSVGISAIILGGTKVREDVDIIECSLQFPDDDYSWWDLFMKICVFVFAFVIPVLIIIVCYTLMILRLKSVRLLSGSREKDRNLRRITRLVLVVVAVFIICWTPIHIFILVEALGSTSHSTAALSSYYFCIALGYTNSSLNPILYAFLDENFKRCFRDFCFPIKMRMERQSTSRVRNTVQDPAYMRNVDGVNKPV

[6] = target: Mu-type opioid receptor (Cavia porcellus, UniProt P97266); experiment: Evaluated for the inhibition of [3H]DAGO binding to mu-receptor of guinea pig brain
Mu-type opioid receptor, sequence (P97266 whole entry): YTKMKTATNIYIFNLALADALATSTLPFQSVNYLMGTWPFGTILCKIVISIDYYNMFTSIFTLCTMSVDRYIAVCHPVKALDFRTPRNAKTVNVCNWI
Summary of the method: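 Male guinea pig brain minus cerebellum, homogenized in 50 mM Tris (pH 7.4), preincubated 37 °C for 45 min; 18 mg tissue per tube. [3H]DAGO 0.6 nM, 40 min at 25 °C, then GF/B filtration. Nonspecific binding defined with […] bremazocine. Six or more concentrations, each in triplicate; IC50 by probit analysis.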

[7] = target: Mu-type opioid receptor (Cavia porcellus) (UniProt P97266); experiment: Relative potency with respect to morphine was evaluated for mu-receptor of guinea pig brain
Mu-type opioid receptor (Cavia porcellus), sequence (P97266 whole entry): as above

[8] = tested on: Mus musculus; experiment: The compound was evaluated for the analgesic activity by tail-flick test after icv administration of compound in mouse; value ranges from 0.51-9.7; type: functional
[9] = tested on: Mus musculus; experiment: The compound was evaluated for the analgesic activity by tail-flick test after subcutaneous administration of compound in mouse; value ranges from 0.31-1.09; type: functional; details: sc
[10] = tested on: Mus musculus; experiment: The compound was evaluated for the analgesic activity by tail-flick test after icv administration of compound in mouse; value ranges from 11.8-23; type: functional
[11] = tested on: Mus musculus; experiment: The compound was evaluated for the analgesic activity by tail-flick test after subcutaneous administration of compound in mouse; value ranges from 1.40-4.89; type: functional; details: sc
[12] = tested on: Mus musculus; experiment: The compound was evaluated for the analgesic activity by tail-flick test after icv administration of compound in mouse; value ranges from 1.35-3.36; type: functional
[13] = tested on: Mus musculus; experiment: The compound was evaluated for the analgesic activity by tail-flick test after subcutaneous administration of compound in mouse; value ranges from 0.54-0.83; type: functional; details: sc
[14] = tested on: Mus musculus; experiment: The compound was evaluated for the analgesic activity by tail-flick test after icv administration of compound in mouse; value ranges from 12.6-41.7; type: functional
[15] = tested on: Mus musculus; experiment: The compound was evaluated for the analgesic activity by tail-flick test after subcutaneous administration in mouse; value ranges from 2.69-17.0; type: functional; details: sc
[16] = tested on: Mus musculus; experiment: The compound was evaluated for the analgesic activity by tail-flick test after subcutaneous administration of compound in mouse; value ranges from 2.60-17.0; type: functional; details: sc
[17] = tested on: Mus musculus; experiment: The compound was evaluated for the analgesic activity by tail-flick test after icv administration of compound in mouse; value ranges from 5.5-16.3; type: functional
[18] = tested on: Mus musculus; experiment: The compound was evaluated for the analgesic activity by tail-flick test after icv administration of compound in mouse; value ranges from 2.8-12.6; type: functional
[19] = tested on: Mus musculus; experiment: The compound was evaluated for the analgesic activity by tail-flick test after subcutaneous administration of compound in mouse; value ranges from 0.28-0.80; type: functional; details: sc
[20] = tested on: Mus musculus; experiment: The compound was evaluated for the analgesic activity by tail-flick test after icv administration of compound in mouse; value ranges from 34-72; type: functional
[21] = tested on: Mus musculus; experiment: The compound was evaluated for the analgesic activity by tail-flick test after subcutaneous administration of compound in mouse; value ranges from 2.51-17.4; type: functional; details: sc
[22] = tested on: Mus musculus; experiment: The compound was evaluated for the analgesic activity by tail-flick test after subcutaneous administration of compound in mouse; value ranges from 2.92-8.75; type: functional; details: sc
[23] = tested on: Mus musculus; experiment: The compound was evaluated for the analgesic activity by tail-flick test after icv administration of compound in mouse; value ranges from 31-85; type: functional
[24] = tested on: Mus musculus; experiment: The compound was evaluated for the analgesic activity by tail-flick test after subcutaneous administration of compound in mouse; value ranges from 2.64-10.0; type: functional; details: sc
[25] = tested on: Mus musculus; experiment: The compound was evaluated for the analgesic activity by tail-flick test after icv administration of compound in mouse; value ranges from 27-40.8; type: functional
[26] = tested on: Mus musculus; experiment: The compound was evaluated for the analgesic activity by tail-flick test after icv administration of compound in mouse; value ranges from 6.1-11.4; type: functional
[27] = tested on: Mus musculus; experiment: The compound was evaluated for the analgesic activity by tail-flick test after subcutaneous administration of compound in mouse; value ranges from 0.21-1.06; type: functional; details: sc
[28] = tested on: Mus musculus; experiment: The compound was evaluated for the analgesic activity by tail-flick test after subcutaneous administration of compound in mouse; value ranges from 3.48-14.95; type: functional; details: sc
[29] = tested on: Mus musculus; experiment: The compound was evaluated for the analgesic activity by tail-flick test after icv administration of compound in mouse; value ranges from 14.8-58; type: functional
[30] = tested on: Mus musculus; experiment: The compound was evaluated for the analgesic activity by tail-flick test after icv administration of compound in mouse; value ranges from 46.4-120; type: functional
[31] = tested on: Mus musculus; experiment: The compound was evaluated for the analgesic activity by tail-flick test after subcutaneous administration of compound in mouse; value ranges from 26.7-99.1; type: functional; details: sc
[32] = tested on: Mus musculus; experiment: The compound was evaluated for the analgesic activity by tail-flick test after icv administration of compound in mouse; value ranges from 6.6-27.1; type: functional
Summary of the method: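 Swiss-Webster mice (23-25 g), tail immersed in 55 °C water, reaction time read before and at various times after icv dosing in saline (4 µL); 10 s cutoff. % analgesia = [(T − T0)/(10 − T0)] × 100. At least four doses, at least eight mice per dose; ED50 estimated at time of peak activity. Opioid specificity checked by naloxone pretreatment (0.5-1 mg/kg sc).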

[33] = tested on: Mus musculus; experiment: The compound was evaluated for the analgesic activity by tail-flick test after icv administration of compound in mouse; value ranges from 2550-4200; type: functional
[34] = organism: Mus musculus; experiment: animal or person; details: Tail, sc

Row | SMILES | Relative potency [3] | Relative potency [4] | IC50 [5] [nM] | IC50 [6] [nM] | Relative potency [7] | further results
1 | COC(=O)CN(C)C(=O)[C@H](Cc1ccccc1)NC(=O)[C@H](CC[S+](C)[O-])NC(=O)[C@H](Cc1ccc(O)cc1)N=C(N)N (stereo not given in full) | 81 | 14.4 | > 10000 | 23 | 0.17 | ED50 [1]: 38.1 pmol/mouse; ED50 [2]: 0.75 µmol/kg
2 | C[S+]([O-])CC[C@H](NC(=O)[C@H](Cc1ccc(O)cc1)N=C(N)N)C(=O)N[C@@H](Cc1ccccc1)C(=O)NCC(N)=O (stereo not given in full) | – | – | > 10000 | 5 | – | ED50 [8]: 2 pmol/mouse; ED50 [9]: 0.53 µmol/kg
3 | COC(=O)CNC(=O)[C@H](Cc1ccccc1)NC(=O)[C@H](CC[S+](C)[O-])NC(=O)[C@H](Cc1ccc(O)cc1)N=C(N)N (stereo not given in full) | – | – | > 10000 | 23.5 | – | ED50 [10]: 15.5 pmol/mouse; ED50 [11]: 2.39 µmol/kg
4 | C[C@H](NC(=O)[C@@H](N)Cc1ccc(O)cc1)C(=O)N[C@@H](Cc1ccccc1)C(=O)NCC(N)=O (H-YAFG-NH2) | – | – | – | – | 0.11 | –
5 | C[S+]([O-])CC[C@H](NC(=O)[C@@H](N)Cc1ccc(O)cc1)C(=O)N[C@@H](Cc1ccccc1)C(=O)NCC(N)=O (stereo not given in full) (H-Y[Met(O)]FG-NH2) | – | – | > 10000 | 6.3 | – | ED50 [12]: 2.01 pmol/mouse; ED50 [13]: 0.66 µmol/kg
6 | C[S+]([O-])CC[C@H](NC(=O)[C@@H](N)Cc1ccc(O)cc1)C(=O)N[C@@H](Cc1ccccc1)C(=O)NCC(=O)O (stereo not given in full) (H-Y[Met(O)]FG-OH) | – | – | > 10000 | 61 | – | ED50 [14]: 20.5 pmol/mouse; ED50 [15]: 4.64 µmol/kg
7 | COC(=O)CNC(=O)[C@H](Cc1ccccc1)NC(=O)[C@H](CC[S+](C)[O-])NC(=O)[C@@H](N)Cc1ccc(O)cc1 (stereo not given in full) (H-Y[Met(O)]FG-OMe) | – | – | > 10000 | 5 | – | ED50 [16]: 4.21 µmol/kg; ED50 [17]: 10 pmol/mouse
8 | CN(CC(N)=O)C(=O)[C@H](Cc1ccccc1)NC(=O)[C@H](CC[S+](C)[O-])NC(=O)[C@@H](N)Cc1ccc(O)cc1 (stereo not given in full) (H-Y[Met(O)]F[Sar]-NH2) | 561 | 22.5 | > 10000 | 6 | 0.67 | ED50 [18]: 5.5 pmol/mouse; ED50 [19]: 0.48 µmol/kg
9 | CN(CC(=O)O)C(=O)[C@H](Cc1ccccc1)NC(=O)[C@H](CC[S+](C)[O-])NC(=O)[C@@H](N)Cc1ccc(O)cc1 (stereo not given in full) (H-Y[Met(O)]F[Sar]-OH) | 67 | 2.3 | > 10000 | 77 | 0.05 | ED50 [20]: 45.8 pmol/mouse; ED50 [21]: 4.63 µmol/kg
10 | COC(=O)CN(C)C(=O)[C@H](Cc1ccccc1)NC(=O)[C@H](CC[S+](C)[O-])NC(=O)[C@@H](N)Cc1ccc(O)cc1 (stereo not given in full) (H-Y[Met(O)]F[Sar]-OMe) | 64 | 2.7 | > 10000 | 6 | 0.67 | ED50 [22]: 4.05 µmol/kg; ED50 [23]: 47.9 pmol/mouse
11 | CC(NC(=O)[C@H](Cc1ccccc1)NC(=O)[C@H](CC[S+](C)[O-])NC(=O)[C@@H](N)Cc1ccc(O)cc1)C(N)=O (stereo not given in full) (H-Y[Met(O)]F[ξA]-NH2) | 93 | 2.5 | > 10000 | 17 | 0.24 | ED50 [24]: 4.38 µmol/kg; ED50 [25]: 33 pmol/mouse
12 | CC(NC(=O)[C@H](Cc1ccccc1)NC(=O)[C@H](CC[S+](C)[O-])NC(=O)[C@@H](N)Cc1ccc(O)cc1)C(=O)O (stereo not given in full) (H-Y[Met(O)]F[ξA]-OH) | – | – | > 10000 | 120 | – | ED50 [26]: 8.4 pmol/mouse; ED50 [27]: 0.36 µmol/kg
13 | COC(=O)C(C)NC(=O)[C@H](Cc1ccccc1)NC(=O)[C@H](CC[S+](C)[O-])NC(=O)[C@@H](N)Cc1ccc(O)cc1 (stereo not given in full) (H-Y[Met(O)]F[ξA]-OMe) | – | – | > 10000 | 9 | – | ED50 [28]: 5.16 µmol/kg; ED50 [29]: 18.2 pmol/mouse
14 | C[C@@H](NC(=O)[C@@H](N)Cc1ccc(O)cc1)C(=O)N[C@@H](Cc1ccccc1)C(=O)NCC(N)=O (H-Y[dA]FG-NH2) [listing 1 of 2 here] | – | – | > 10000 | 36.7 | – | –
15 | C[C@@H](NC(=O)[C@@H](N)Cc1ccc(O)cc1)C(=O)N[C@@H](Cc1ccccc1)C(=O)NCC(N)=O (H-Y[dA]FG-NH2) [listing 2 of 2 here] | 45 | 0.2 | – | – | – | ED50 [30]: 68.8 pmol/mouse; ED50 [31]: 60.3 µmol/kg
16 | C[C@@H](NC(=O)[C@@H](N)Cc1ccc(O)cc1)C(=O)N[C@@H](Cc1ccccc1)C(=O)NCC(=O)N[C@@H](Cc1ccc(O)cc1)C(=O)N1CCC[C@H]1C(=O)N[C@@H](CO)C(N)=O [DERMORPHIN] | – | – | > 10000 | 5.7 | – | ED50 [32]: 11.4 pmol/mouse
17 | CN1CC[C@]23c4c5ccc(O)c4O[C@H]2[C@@H](O)C=C[C@H]3[C@H]1C5 [MORPHINE] | – | – | – | – | – | ED50 [33]: 3090 pmol/mouse; ED50 [34]: 10.8 µmol/kg
